Assays:
Type in all cases: functional
M14 = test: Growth inhibition of human M14 cells
Summary of the method: (§1)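 NCI 60 cancer cell line screen run per the Developmental Therapeutics Program protocol. Dose–response curves were plotted against log10 drug concentration for each cell line within its subpanel, and mean graph midpoint values were calculated.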

MOLT-4 = test: Growth inhibition of human MOLT4 cells; summary of the method: as §1
COLO 205 = test: Growth inhibition of human COLO205 cells; summary of the method: as §1
SK-MEL-5 = test: Growth inhibition of human SK-MEL-5 cells
Summary of the method: (§2)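 Assayed in the NCI 60 human cancer cell line panel under the Developmental Therapeutics Program protocol. For each line, dose–response curves were plotted against log10 drug concentration. In the one-dose screen at 10^-5 M, growth was given as percent of untreated control cells, and mean graph midpoint values were averaged.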

SNB-19 = test: Growth inhibition of human SNB19 cells; summary of the method: as §2
DU-145 = test: Growth inhibition of human DU145 cells; summary of the method: as §1
OVCAR-5 = test: Growth inhibition of human OVCAR5 cells; summary of the method: as §1
786-0 = test: Growth inhibition of human 786-0 cells; summary of the method: as §1
EKVX = test: Growth inhibition of human EKVX cells; summary of the method: as §1
K562 = test: Growth inhibition of human K562 cells; summary of the method: as §1
PC-3 = test: Growth inhibition of human PC3 cells; summary of the method: as §2
RXF 393 = test: Growth inhibition of human RXF393 cells; summary of the method: as §2
A498 = test: Growth inhibition of human A498 cells; summary of the method: as §1
SR = test: Growth inhibition of human SR cells; summary of the method: as §2
SF-268 = test: Growth inhibition of human SF268 cells; summary of the method: as §2
HOP-92 = test: Growth inhibition of human HOP92 cells; summary of the method: as §1
CCRF-CEM = test: Growth inhibition of human CCRF-CEM cells; summary of the method: as §1
MDA-MB-468 = test: Growth inhibition of human MDA-MB-468 cells; summary of the method: as §1
U-251 = test: Growth inhibition of human U251 cells; summary of the method: as §2
HCT-15 = test: Growth inhibition of human HCT15 cells; summary of the method: as §1
NCI-H226 = test: Growth inhibition of human NCI-H226 cells; summary of the method: as §1
MCF7 = test: Growth inhibition of human MCF7 cells; summary of the method: as §1
SNB-75 = test: Growth inhibition of human SNB75 cells; summary of the method: as §2
KM12 = test: Growth inhibition of human KM12 cells; summary of the method: as §1
SN12C = test: Growth inhibition of human SN12C cells; summary of the method: as §2
NCI-H23 = test: Growth inhibition of human NCI-H23 cells; summary of the method: as §1
UACC-257 = test: Growth inhibition of human UACC257 cells; summary of the method: as §2
SF-295 = test: Growth inhibition of human SF295 cells; summary of the method: as §2
HOP-62 = test: Growth inhibition of human HOP62 cells; summary of the method: as §1
SK-OV-3 = test: Growth inhibition of human SKOV3 cells; summary of the method: as §2
SF-539 = test: Growth inhibition of human SF539 cells; summary of the method: as §2
NCI/ADR-RES = test: Growth inhibition of human NCI/ADR-RES cells; summary of the method: as §1
UO-31 = test: Growth inhibition of human UO31 cells; summary of the method: as §2
T47D = test: Growth inhibition of human T47D cells; summary of the method: as §2
LOX IMVI = test: Growth inhibition of human LOXIMVI cells; summary of the method: as §1
[1] = read-out: LC50 (the source's name)

For `CCc1nc2ccc3c(c2[nH]1)C(=O)c1ccccc1C3=O`, the GI50 (M14) was 7.42 µM, the TGI (M14) was over 100 µM and the CC50 (M14; [1]) was over 100 µM. The GI50 (MOLT-4) was 4.22 µM, the TGI (MOLT-4) was over 100 µM and the CC50 (MOLT-4; [1]) was over 100 µM. It also gave a GI50 (COLO 205) of 8.95 µM, a TGI (COLO 205) of over 100 µM and a CC50 (COLO 205; [1]) of over 100 µM. The GI50 (SK-MEL-5) was 12.7 µM, the TGI (SK-MEL-5) was 59.1 µM and the CC50 (SK-MEL-5; [1]) was over 100 µM. The GI50 (SNB-19) was 18.1 µM, the TGI (SNB-19) was over 100 µM and the CC50 (SNB-19; [1]) was over 100 µM. It also gave a GI50 (DU-145) of 9.43 µM, a TGI (DU-145) of over 100 µM and a CC50 (DU-145; [1]) of over 100 µM. For the same compound, the GI50 (OVCAR-5) was 77.4 µM, the TGI (OVCAR-5) was over 100 µM and the CC50 (OVCAR-5; [1]) was over 100 µM. The GI50 (786-0) was 43.6 µM, the TGI (786-0) was over 100 µM and the CC50 (786-0; [1]) was over 100 µM. The GI50 (EKVX) was 4.6 µM, the TGI (EKVX) was over 100 µM and the CC50 (EKVX; [1]) was over 100 µM. It also gave a GI50 (K562) of over 100 µM, a TGI (K562) of over 100 µM and a GI50 (PC-3) of 28.2 µM. For the same compound, the TGI (PC-3) was over 100 µM, the CC50 (PC-3; [1]) was over 100 µM and the GI50 (RXF 393) was 6.95 µM. For the same compound, the TGI (RXF 393) was over 100 µM, the CC50 (RXF 393; [1]) was over 100 µM and the GI50 (A498) was over 100 µM. It also gave a TGI (A498) of over 100 µM, a CC50 (A498; [1]) of over 100 µM and a GI50 (SR) of 6.71 µM. For the same compound, the TGI (SR) was over 100 µM, the CC50 (SR; [1]) was over 100 µM and the GI50 (SF-268) was 20.3 µM. The TGI (SF-268) was over 1000 µM, the CC50 (SF-268; [1]) was over 100 µM and the GI50 (HOP-92) was 9.84 µM. The TGI (HOP-92) was 7.58 µM, the CC50 (HOP-92; [1]) was over 100 µM and the GI50 (CCRF-CEM) was 16.5 µM. For the same compound, the TGI (CCRF-CEM) was over 100 µM, the CC50 (CCRF-CEM; [1]) was over 100 µM and the GI50 (MDA-MB-468) was 8.29 µM. For the same compound, the TGI (MDA-MB-468) was over 100 µM, the CC50 (MDA-MB-468; [1]) was over 100 µM and the GI50 (U-251) was 16.3 µM. It also gave a TGI (U-251) of over 100 µM, a CC50 (U-251; [1]) of over 100 µM and a GI50 (HCT-15) of 3.39 µM. It also gave a TGI (HCT-15) of over 100 µM, a CC50 (HCT-15; [1]) of over 100 µM and a GI50 (NCI-H226) of 2.46 µM. The TGI (NCI-H226) was over 100 µM, the CC50 (NCI-H226; [1]) was over 100 µM and the GI50 (MCF7) was 13 µM. For the same compound, the TGI (MCF7) was over 100 µM, the CC50 (MCF7; [1]) was over 100 µM and the GI50 (SNB-75) was 62.5 µM. The TGI (SNB-75) was over 100 µM, the CC50 (SNB-75; [1]) was over 100 µM and the GI50 (KM12) was 7.69 µM. For the same compound, the TGI (KM12) was over 100 µM, the CC50 (KM12; [1]) was over 100 µM and the GI50 (SN12C) was 13.6 µM. The TGI (SN12C) was over 100 µM, the CC50 (SN12C; [1]) was over 100 µM and the GI50 (NCI-H23) was 12.1 µM. It also gave a TGI (NCI-H23) of over 100 µM, a CC50 (NCI-H23; [1]) of over 100 µM and a GI50 (UACC-257) of 47.2 µM. The TGI (UACC-257) was over 100 µM, the CC50 (UACC-257; [1]) was over 100 µM and the GI50 (SF-295) was 4.15 µM. For the same compound, the TGI (SF-295) was over 100 µM, the CC50 (SF-295; [1]) was over 100 µM and the GI50 (HOP-62) was 32.2 µM. For the same compound, the TGI (HOP-62) was over 100 µM, the CC50 (HOP-62; [1]) was over 100 µM and the GI50 (SK-OV-3) was 2.59 µM. The TGI (SK-OV-3) was over 100 µM, the CC50 (SK-OV-3; [1]) was over 100 µM and the GI50 (SF-539) was 11.7 µM. The TGI (SF-539) was over 100 µM, the CC50 (SF-539; [1]) was over 100 µM and the GI50 (NCI/ADR-RES) was 18.9 µM. The TGI (NCI/ADR-RES) was over 100 µM, the CC50 (NCI/ADR-RES; [1]) was over 100 µM and the GI50 (UO-31) was 1.33 µM. It also gave a TGI (UO-31) of over 100 µM, a CC50 (UO-31; [1]) of over 100 µM and a GI50 (T47D) of 3.3 µM. For the same compound, the TGI (T47D) was over 100 µM, the GI50 (LOX IMVI) was 4.56 µM and the TGI (LOX IMVI) was over 100 µM. The CC50 (LOX IMVI; [1]) was over 100 µM.
